Here are results for three molecules from ChEMBL document CHEMBL1151181, “New sesterterpenes from the Antarctic sponge Suberites sp” (2004).

Holding throughout (format): functional
One test deals with Escherichia coli. The test can be described thus: Antimicrobial activity against Escherichia coli at 25 ug by paper-disk method. The conditions noted are these: read-out: IZ. A digest of the protocol:
(§1)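 Paper-disk diffusion assay with 25 µg of compound per disk; activity read as diameter of the growth-inhibition zone in mm. The Streptococcus strain is given only as Streptococcus sp.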

The next test concerns Staphylococcus aureus. The test is described as follows: Antimicrobial activity against Staphylococcus aureus at 25 ug by paper-disk method. The following applies: read-out: IZ. A digest of the protocol: as §1
For another test, the system named is Bacillus subtilis. The test is described as follows: Antimicrobial activity against Bacillus subtilis at 25 ug by paper-disk method. The conditions noted are these: read-out: IZ. A digest of the protocol: as §1
Another test concerns Streptococcus. The test is described as follows: Antimicrobial activity against Streptococcus at 25 ug by paper-disk method. The following applies: read-out: IZ. Put shortly:
as §1

The subject of a further test is Candida albicans. The test can be described thus: Antimicrobial activity against Candida albicans at 25 ug by paper-disk method. The conditions noted are these: read-out: IZ. A digest of the protocol:
as §1

The test system of another test is K562. The test is described as follows: Cytotoxicity against human K562 cells by MTT method. The following applies: read-out: LC50 (the source's name). A digest of the protocol: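 Human leukemia K562 cell line, MTT read-out; value expressed as LC50 in µg/mL.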

`CC(=O)O[C@@H]1C=C(C)C(=O)C[C@H]1[C@@]1(O)CC[C@@H]2[C@@](C)(C[C@@H](OC(C)=O)[C@H]3C(C)(C)CCC[C@]23C)C1`: the zone of inhibition at 25 µg/disc in the test with Escherichia coli, with Staphylococcus aureus, in the test on Bacillus subtilis, in the test with Streptococcus and in the test on Candida albicans was below 3 mm in each case.
`CC(=O)O[C@@H]1C[C@@]2(C)CC(c3ccc(C)c(O)c3)=CC[C@H]2[C@@]2(C)CCCC(C)(C)[C@H]12` [SUBERIPHENOL]: the zone of inhibition at 25 µg/disc with Escherichia coli, in the test on Staphylococcus aureus, in the test with Bacillus subtilis, in the test with Streptococcus and in the test on Candida albicans was below 3 mm each time. Also, the CC50 in the test with K562 is above 100 µg/mL.
As for `CC(=O)O[C@@H]1C[C@@]2(C)CC([C@@H]3CC(=O)C(C)=C[C@H]3O)=CC[C@H]2[C@@]2(C)CCCC(C)(C)[C@H]12` [SUBERITENONE C], the zone of inhibition at 25 µg/disc in the test with Escherichia coli, in the test with Staphylococcus aureus, with Bacillus subtilis, with Streptococcus and in the test with Candida albicans was below 3 mm throughout. Besides, in the test with K562, the CC50 was above 100 µg/mL.
